According to ChEMBL document CHEMBL1122166, “Beta-adrenergic blocking agents. 22. 1-Phenoxy-3-[[(substituted-amido) alkyl]amino]-2-propanols” (J Med Chem, 1982):

Columns and labels:
[1] = target: T1, Adrenergic receptor beta (Homo sapiens) (UniProt P08588+P07550+P13945); test: In vivo beta adrenergic receptor blocking potency was determined by inhibition of tachycardia produced by isoproterenol (0.2 mg/kg iv) in cat preparation; format: functional, organism-based
Method in brief: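 Test agent infused over 30 min at three to five dose levels. Challenge was a submaximal isoproterenol dose (0.2 μg/kg iv). Mean log values were taken from two or three tests, with standard errors of the means.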

[2] = target: T1, Adrenergic receptor beta (Homo sapiens); test: In vivo beta adrenergic receptor blocking potency was determined by inhibition of depressor response produced by isoproterenol (0.2 mg/kg iv) in cat preparation; format: functional, organism-based
Method in brief: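 Test agent infused over 30 min at three to five dose levels against a submaximal isoproterenol challenge (0.2 μg/kg iv). The percent blockade of the isoproterenol vasodepressor response was estimated at the dose level derived from the tachycardia inhibition estimate.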

[3] = target: T1, Adrenergic receptor beta (Homo sapiens); test: In vivo beta adrenergic receptor blocking potency was determined by inhibition of tachycardia produced by isoproterenol (0.2 µg/kg iv) in cat preparation; details: Felis catus; target entry is the homologue from another species
[4] = Felis catus; in the assay text read “0.2 µg/kg iv” for “0.2 mg/kg iv”; target entry is the homologue from another species
[5] = Felis catus; target entry is the homologue from another species; in the assay text read “0.2 µg/kg iv” for “0.2 mg/kg iv”

Row | Compound | ED50 [1, 4] [mg/kg] | inhibition [2, 5] [%] | inhibition [2, 4] [%] | ED50 [1, 5] [mg/kg] | ED50 [3] [mg/kg]
1 | CCCCCCCCC(=O)NCCNCC(O)COc1ccccc1 (stereo unspecified) | 0.84 | 3 | – | – | –
2 | CCCCNC(=O)NCCNCC(O)COc1ccccc1C#N (stereo unspecified) | 0.304 | – | 0 | – | –
3 | CC(=O)NCCCCCCNCC(O)COc1ccccc1 (stereo unspecified) | – | 16 | – | 0.044 | –
4 | O=C(NCCNCC(O)COc1ccccc1)c1ccc(O)c(O)c1 (stereo unspecified) | – | 0 | – | 0.014 | –
5 | CC(C)C(=O)NCCCNCC(O)COc1ccccc1 (stereo unspecified) | – | – | 0 | – | 0.21
6 | CC(CNC(=O)Cc1ccccc1)NCC(O)COc1ccccc1 (stereo unspecified) | 0.003 | 0 | – | – | –
7 | N#Cc1ccccc1OCC(O)CNCCNC(=O)Nc1ccccc1[N+](=O)[O-] (stereo unspecified) | 0.097 | – | 11 | – | –
8 | CC(CNC(=O)C(C)C)NCC(O)COc1ccccc1 (stereo unspecified) | 0.005 | 37 | – | – | –
9 | Cc1c(N)cc(S(=O)(=O)NCCNCC(O)COc2ccccc2)cc1[N+](=O)[O-] (stereo unspecified) | – | – | 34 | – | 0.217
10 | C=CCNC(=O)NCCNCC(O)COc1ccccc1 (stereo unspecified) | – | – | 5 | 0.024 | –
11 | CNC(=O)NCCNCC(O)COc1ccccc1C#N (stereo unspecified) | 0.044 | – | 18 | – | –
12 | CC(C)C(=O)NCC(C)(C)NCC(O)COc1ccccc1 (stereo unspecified) | – | 0 | – | 0.003 | –
13 | O=C(COc1ccccc1)NCCNCC(O)COc1ccccc1 (stereo unspecified) | 0.038 | 0 | – | – | –
14 | COCC(=O)NCCNCC(O)COc1ccccc1 (stereo unspecified) | 0.016 | – | 0 | – | –
15 | CC(C)NC(=O)NCCNCC(O)COc1ccccc1 (stereo unspecified) | 0.099 | 0 | – | – | –
16 | O=C(NCCNCC(O)COc1ccccc1[N+](=O)[O-])Nc1ccccc1 (stereo unspecified) | 0.052 | – | 14 | – | –
17 | CC(=O)NCCNCC(O)COc1ccccc1 (stereo unspecified) | 0.015 | – | 7 | – | –
18 | CC(C)(OC(=O)NCCNCC(O)COc1ccccc1)c1ccc(Cl)cc1 (stereo unspecified) | 0.078 | – | 25 | – | –
19 | CCNC(=O)NCCNCC(O)COc1ccccc1 (stereo unspecified) | – | 0 | – | 0.024 | –
20 | CS(=O)(=O)NCCNCC(O)COc1ccccc1 (stereo unspecified) | 0.039 | – | 0 | – | –
21 | O=C(NCCNCC(O)COc1ccccc1)NC1CCCCC1 (stereo unspecified) | – | 6 | – | – | 0.282
22 | CC(C)C(=O)NCCNCC(O)COc1ccccc1[N+](=O)[O-] (stereo unspecified) | – | 5 | – | 0.006 | –

Row | Compound | ED50 [1, 4] [mg/kg] | inhibition [2, 5] [%] | inhibition [2, 4] [%] | ED50 [1, 5] [mg/kg] | ED50 [3] [mg/kg]
23 | O=C(NCCNCC(O)COc1ccccc1Cl)Nc1ccccc1 (stereo unspecified) | – | – | 4 | 0.037 | –
24 | CCCCCC(=O)NCCNCC(O)COc1ccccc1 (stereo unspecified) | 0.159 | 0 | – | – | –
25 | CCCCNC(=O)NCCNCC(O)COc1ccccc1 (stereo unspecified) | – | – | 8 | 0.022 | –
26 | CC(CNC(=O)Cc1ccccc1Cl)NCC(O)COc1ccccc1[N+](=O)[O-] (stereo unspecified) | – | – | 34 | 0.007 | –
27 | O=C(Cc1ccccc1)NCCNCC(O)COc1ccccc1 (stereo unspecified) | 0.029 | – | 0 | – | –
28 | O=C(NCCNCC(O)COc1ccccc1)c1ccccc1Cl (stereo unspecified) | 0.161 | – | 0 | – | –
29 | CC(C)(C)C(=O)NCCNCC(O)COc1ccccc1[N+](=O)[O-] (stereo unspecified) | 0.011 | 25 | – | – | –
30 | C=CCOc1ccccc1OCC(O)CNC(C)CNC(=O)Cc1ccccc1 (stereo unspecified) | – | 30 | – | 0.019 | –
31 | CC(C)S(=O)(=O)NCCNCC(O)COc1ccccc1 (stereo unspecified) | 0.008 | 9 | – | – | –
32 | CC(CNC(=O)Cc1ccccc1)NCC(O)COc1ccccc1C#N (stereo unspecified) | 0.004 | – | 10 | – | –
33 | NC(=O)NCCNCC(O)COc1ccccc1 (stereo unspecified) | 0.012 | – | 0 | – | –
34 | C=CCOc1ccccc1OCC(O)CNCCNC(=O)Nc1ccccc1 (stereo unspecified) | – | 24 | – | 0.037 | –
35 | CC(C)NC(=O)NCCNCC(O)COc1ccccc1C#N (stereo unspecified) | – | 0 | – | 0.168 | –
36 | N#Cc1ccccc1OCC(O)CNCCNC(N)=O (stereo unspecified) | 0.06 | 21 | – | – | –
37 | O=C(NCCNCC(O)COc1ccccc1)c1cc(O)ccc1O (stereo unspecified) | 0.616 | – | 0 | – | –
38 | CN(C)c1ccccc1C(=O)NCCNCC(O)COc1ccccc1 (stereo unspecified) | – | – | 0 | 0.465 | –
39 | CCCCCC(=O)NCC(C)NCC(O)COc1ccccc1 (stereo unspecified) | 0.005 | – | 0 | – | –
40 | O=C(NCCNCC(O)COc1ccccc1)C1CCCCC1 (stereo unspecified) | – | – | 0 | 0.02 | –
41 | O=C(Cc1ccc(Cl)cc1)NCCNCC(O)COc1ccccc1 (stereo unspecified) | 0.017 | 8 | – | – | –
42 | O=C(NCCNCC(O)COc1ccccc1)C1CC1 (stereo unspecified) | – | – | 0 | 0.022 | –
43 | CC(C)(CNC(=O)Cc1ccccc1)NCC(O)COc1ccccc1 (stereo unspecified) | 0.011 | 0 | – | – | –
